Values after ≈ are worked out from the molar mass of the structure shown. Active and inactive are the calls of the source. The rule behind the calls is not given here.
Key:
HepG2 [1] = test: Induction of apoptosis in human HepG2 cells assessed as late apoptotic cells at IC50 incubated for 72 hrs by annexin V/propidium iodide staining based flow cytometry (reference value: 0.1 +/- 0.001%); type: functional
MCF7 [2] = test: Induction of apoptosis in human MCF7 cells assessed as late apoptotic cells at IC50 incubated for 72 hrs by annexin V/propidium iodide staining based flow cytometry (reference value: 0.01 +/- 0.001%); type: functional
MCF7 [3] = test: Induction of apoptosis in human MCF7 cells assessed as induction of cell shrinkage by phase contrast inverted fluorescence microscopy; type: functional, cell-based
HepG2 [4] = test: Induction of apoptosis in human HepG2 cells assessed as viable cells level at IC50 incubated for 72 hrs by annexin V/propidium iodide staining based flow cytometry (reference value: 98.97%); type: functional
MCF7 [5] = test: Induction of apoptosis in human MCF7 cells assessed as total apoptotic cells at IC50 incubated for 72 hrs by annexin V/propidium iodide staining based flow cytometry (reference value: 0.48 +/- 0.01%); type: functional
NFS-60 [6] = test: Induction of apoptosis in mouse NFS60 cells assessed as late apoptotic cells level at IC50 incubated for 72 hrs by annexin V/propidium iodide staining based flow cytometry (reference value: 0.01%); type: functional
MCF7 [7] = test: Induction of apoptosis in human MCF7 cells assessed as early apoptotic cells level at IC50 incubated for 72 hrs by annexin V/propidium iodide staining based flow cytometry (reference value: 0.01%); type: functional
HepG2 [8] = test: Induction of apoptosis in human HepG2 cells assessed as caspase 3/7 activity using DEVD aminoluciferin as substrate at IC50 after 24 hrs by fluorescence assay relative to control; type: functional
In short: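 Caspase 3/7 activation measured with Caspase-Glo 3/7 kit using a luminogenic caspase-cleavable substrate. […] Reported as percent activation, mean ± SEM.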

MCF7 [9] = test: Induction of apoptosis in human MCF7 cells assessed as necrotic cells level at IC50 incubated for 72 hrs by annexin V/propidium iodide staining based flow cytometry (reference value: 0.48%); type: functional
NFS-60 [10] = test: Induction of apoptosis in mouse NFS60 cells assessed as total apoptotic cells at IC50 incubated for 72 hrs by annexin V/propidium iodide staining based flow cytometry (reference value: 0.495 +/- 0.01%); type: functional
Escherichia coli [11] = test: Antimicrobial activity against Escherichia coli ATCC 25922 incubated for 24 hrs by agar well diffusion assay; type: functional
In short: (§1)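 Nutrient agar spread with 100 µL inoculum: bacteria at 1×10^8 CFU/mL, fungi at 1×10^6 CFU/mL. 10 mm wells loaded with 100 µL of compound in DMSO (final 1 mg/mL). Bacteria incubated 24 h at 37 °C, fungi 48 h at 28 °C. Inhibition zones measured in mm. Ciprofloxacin and fluconazole standards at 1 mg/mL, DMSO negative control.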

Escherichia coli [12] = test: Antimicrobial activity against Escherichia coli ATCC 25922 incubated for 24 hrs by microdilution assay; type: functional; details: ATCC 25922, 24 h
In short: (§2)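 Two-fold serial dilutions of test solutions made in Mueller Hinton broth and inoculated. Incubated at 37°C for 24 h. MIC taken as the lowest concentration with no growth. Ciprofloxacin is the antibacterial reference, fluconazole the antifungal one, and DMSO the blank.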

Pseudomonas aeruginosa = test: Antimicrobial activity against Pseudomonas aeruginosa ATCC 27853 incubated for 24 hrs by agar well diffusion assay; type: functional; in short: as §1
Candida albicans [13] = test: Antimicrobial activity against Candida albicans ATCC 90028 incubated for 48 hrs by agar well diffusion assay; type: functional; in short: as §1
Candida albicans [14] = test: Antimicrobial activity against Candida albicans ATCC 90028 incubated for 24 hrs by microdilution assay; type: functional; in short: as §2
Staphylococcus aureus [15] = test: Antimicrobial activity against Staphylococcus aureus ATCC 25923 incubated for 24 hrs by agar well diffusion assay; type: functional; in short: as §1
Staphylococcus aureus [16] = test: Antimicrobial activity against Staphylococcus aureus ATCC 25923 incubated for 24 hrs by microdilution assay; type: functional; in short: as §2
Enterococcus faecalis = test: Antimicrobial activity against Enterococcus faecalis ATCC 29212 incubated for 24 hrs by agar well diffusion assay; type: functional; in short: as §1

Row | Compound | Activity (HepG2 [1]) | Activity (MCF7 [2]) | Activity (MCF7 [3]) | Activity (HepG2 [4]) | Activity (MCF7 [5]) | Activity (NFS-60 [6]) | Activity (MCF7 [7]) | Activity (HepG2 [8]) | Activity (MCF7 [9]) | Activity (NFS-60 [10]) | diameter of the inhibition zone (DIZ) (Escherichia coli [11]) | MIC (Escherichia coli [12]) | diameter of the inhibition zone (DIZ) (Pseudomonas aeruginosa) | diameter of the inhibition zone (DIZ) (Candida albicans [13]) | MIC (Candida albicans [14]) | diameter of the inhibition zone (DIZ) (Staphylococcus aureus [15]) | MIC (Staphylococcus aureus [16]) | diameter of the inhibition zone (DIZ) (Enterococcus faecalis)
1 | O=C(OC1(C(=O)Nc2ccc([N+](=O)[O-])cc2)CCCCC1)c1ccc([N+](=O)[O-])cc1 | 23.385% | 20.439% | Active | 57.37% | 44.505% | 17.56% | 1.96% | 50.68% | 25.02% | 41.795% |  |  |  |  |  |  |  | 
2 | O=C(Cc1ccccc1)OC1(C(=O)Nc2ccc([N+](=O)[O-])cc2)CCCCC1 | 27.77% | 22.09% | Active | 63.53% | 33.98% | 18.21% | 7.06% | 47.64% | 13.14% | 34.129% | 16 mm | 2680 µM (≈ 1020 µg/mL) | 15 mm | inactive | inactive | inactive | inactive | inactive
3 | O=C(OC1(C(=O)Nc2ccc([N+](=O)[O-])cc2)CCCCC1)C(O)c1ccccc1 (stereo unspecified) | 42.85% | 30.785% | Active | 47.87% | 53.129% | 22.89% | 3.76% | 53.64% | 23.42% | 44.185% | 16 mm | 2570 µM (≈ 1020 µg/mL) | 14 mm | inactive | inactive | inactive | inactive | inactive
